Active and inactive are the calls of the source. The calls are words filed in the database; no cut-off is given here.
Legend:
[1] = system: MDA-MB-231; experiment: Induction of opsonization in human MDA-MB-231 cells assessed as increase in recruitment of anti-FITC antibody to cell surface at 1 uM measured after 5 to 10 mins at pH 6 to 7.4 by Alexa Fluor 647 conjugated anti-FITC antibody based flow cytometry; format: functional
Method in brief: (§1)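 Cells in suspension (350000 MDA-MB-231) given 1 μM pH-adjusted conjugate for 5 or 10 min at 37 °C, pH 7.4 or 6.0, washed, then Alexa Fluor 647 anti-FITC mouse mAb in PBS/10% FBS 30 min at 4 °C, PFA-fixed. Flow cytometry, ≥3000 events; fold over pH 7.4 antibody-only cells; mean ± SEM, n = 3.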

[2] = system: Lipid bilayer; experiment: Binding affinity to POPC large unilamellar vesicle at 1:300 ratio measured after 30 mins at pH 5 to 7.4 by tryptophan fluorescence spectroscopic analysis
Method in brief: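 Peptide (7 μM final, from 20 μM stock in 5 mM sodium phosphate pH 8.0) with extruded 100 nm POPC LUVs at 1:300; pH set with HCl, 30 min RT before tryptophan emission spectra were recorded.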

[3] = system: MDA-MB-231; experiment: Induction of opsonization in human MDA-MB-231 cells assessed as increase in recruitment of anti-FITC antibody to cell surface at 1 uM measured after 5 to 10 mins at pH 6 by Alexa Fluor 647 conjugated anti-FITC antibody based flow cytometry relative to pH 7.4; format: functional; method in brief: as §1
[4] = system: MDA-MB-231; experiment: Induction of opsonization in human MDA-MB-231 cells assessed as increase in recruitment of anti-FITC antibody to cell surface at 1 uM measured after 5 mins at pH 6 to 7.4 by Alexa Fluor 647 conjugated anti-FITC antibody based immunofluorescence microscopic analysis; format: functional
Method in brief: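 Adherent MDA-MB-231 on poly-L-lysine coverslips given 1 μM conjugate for 5 min, 37 °C, pH 7.4 or 6.0, methanol-fixed, then Alexa Fluor 647 anti-FITC rabbit polyclonal at 30 μg/mL for 1 h at 37 °C, Hoechst nuclear stain; fluorescence microscopy, 20× objective.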

[5] = system: MDA-MB-231; experiment: (§2) Induction of antibody dependent cytotoxicity against human MDA-MB-231 cells assessed as cell lysis at 0.1 uM incubated for 5 mins at pH 6 followed by compound washout prior to anti-FITC antibody addition for 30 mins and subsequent human PBMC addition at 50:1 effector to target ratio measured after 4 hrs by LDH release assay relative to control; format: functional
Method in brief: (§3)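 150000 target cells (MDA-MB-231; also LnCap, SK-OV-3 with haNK) treated with conjugate 5 min at 37 °C, pH 7.4 or 6.0, washed, 25 μg/mL anti-FITC rabbit polyclonal 30 min 4 °C, then 4 h at 37 °C with PBMCs at 50:1 (RPMI) or haNK at 5:1 (MEMα). LDH release; % lysis relative to antibody-only pH 7.4 cells; mean ± SEM, n = 3–12.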

[6] = system: MDA-MB-231; experiment: as §2, with “assessed as increase in cell lysis” for “assessed as cell lysis”, “relative to pH 7.4” for “relative to control”; format: functional; method in brief: as §3
[7] = system: MDA-MB-231; experiment: (§4) Induction of antibody dependent cytotoxicity against human MDA-MB-231 cells assessed as induction of cell lysis up to 1 uM incubated for 5 mins at pH 6 to 7.4 followed by compound washout prior to anti-FITC antibody addition for 30 mins and subsequent human haNK cell addition at 5:1 effector to target ratio measured after 4 hrs by LDH release assay; format: functional, cell-based; method in brief: as §3
[8] = system: LNCaP; experiment: as §4, with “LNCAP” for “MDA-MB-231”, “at” for “up to”; format: functional, cell-based; method in brief: as §3
[9] = system: SK-OV-3; experiment: as §4, with “SKOV3” for “MDA-MB-231”, “at” for “up to”; format: functional, cell-based; method in brief: as §3
[10] = system: MDA-MB-231; experiment: as §2, with “lysis at > 0.1 uM” for “lysis at 0.1 uM”, “release assay” for “release assay relative to control”; format: functional, cell-based; method in brief: as §3
[11] = system: MDA-MB-231; experiment: as §4, with “at >” for “up to”; format: functional, cell-based; method in brief: as §3

Compound: CC[C@H](C)[C@H](NC(=O)[C@@H]1CCCN1C(=O)[C@H](CC(N)=O)NC(=O)[C@H](CCC(N)=O)NC(=O)[C@H](CCC(=O)O)NC(=O)[C@H](CSC1CC(=O)N(CCC(=O)NOCCOCCOCCOCCOCCOCCOCCOCCOCCOCCOCCOCCC(=O)NCCCNC(=O)c2ccc(-c3c4ccc(=O)cc-4oc4cc(O)ccc34)c(C(=O)O)c2)C1=O)NCC(N)=O)C(=O)N[C@@H](Cc1ccc(O)cc1)C(=O)N[C@@H](Cc1c[nH]c2ccccc12)C(=O)N[C@@H](C)C(=O)N[C@@H](CCCNC(=N)N)C(=O)N[C@@H](Cc1ccc(O)cc1)C(=O)N[C@@H](C)C(=O)N[C@@H](CC(=O)O)C(=O)N[C@@H](Cc1c[nH]c2ccccc12)C(=O)N[C@@H](CC(C)C)C(=O)N[C@@H](Cc1ccccc1)C(=O)N[C@H](C(=O)N[C@H](C(=O)N1CCC[C@H]1C(=O)N[C@@H](CC(C)C)C(=O)N[C@@H](CC(C)C)C(=O)N[C@@H](CC(C)C)C(=O)N[C@@H](CC(C)C)C(=O)N[C@@H](CC(=O)O)C(=O)N[C@@H](CC(C)C)C(=O)N[C@@H](C)C(=O)N[C@@H](CC(C)C)C(=O)N[C@@H](CC(C)C)C(=O)N[C@H](C(=O)N[C@@H](CC(=O)O)C(=O)N[C@@H](C)C(=O)N[C@@H](CC(=O)O)C(=O)N[C@@H](CCC(=O)O)C(=O)NCC(=O)N[C@H](C(=O)NCC(N)=O)[C@@H](C)O)C(C)C)[C@@H](C)O)[C@@H](C)O (stereo partly specified)
- Activity [1]: Active
- Activity [2]: Active
- fold change (FC) [3]: 5.4
- Activity [4]: Active
- Activity [5]: 40%
- fold change (FC) [6]: 2
- Activity [7]: Active
- Activity [8]: Active
- Activity [9]: Active
- Activity [10]: inactive
- Activity [11]: inactive

From ChEMBL document CHEMBL4354869, “pH-Dependent Grafting of Cancer Cells with Antigenic Epitopes Promotes Selective Antibody-Mediated Cytotoxicity” (J Med Chem, 2020)
